Measurements taken from ChEMBL document CHEMBL3734737, “Synthesis and Evaluation of a Radioiodinated Tracer with Specificity for Poly(ADP-ribose) Polymerase-1 (PARP-1) in Vivo” (J Med Chem, 2015).

Columns and labels:
[1] = target: Poly [ADP-ribose] polymerase 1 (Homo sapiens, UniProt P09874); assay: Inhibition of PARP1 (unknown origin) incubated for 10 mins using biotinylated NAD+ and activated DNA by colorimetric assay
albumin = albumin (Homo sapiens, UniProt P02768); assay: Protein binding to human serum albumin at 0.5 to 1.5 mg/ml by HPLC method; type: ADME; conditions: read-out: PPB (converted)
Chain of albumin (P02768 whole entry): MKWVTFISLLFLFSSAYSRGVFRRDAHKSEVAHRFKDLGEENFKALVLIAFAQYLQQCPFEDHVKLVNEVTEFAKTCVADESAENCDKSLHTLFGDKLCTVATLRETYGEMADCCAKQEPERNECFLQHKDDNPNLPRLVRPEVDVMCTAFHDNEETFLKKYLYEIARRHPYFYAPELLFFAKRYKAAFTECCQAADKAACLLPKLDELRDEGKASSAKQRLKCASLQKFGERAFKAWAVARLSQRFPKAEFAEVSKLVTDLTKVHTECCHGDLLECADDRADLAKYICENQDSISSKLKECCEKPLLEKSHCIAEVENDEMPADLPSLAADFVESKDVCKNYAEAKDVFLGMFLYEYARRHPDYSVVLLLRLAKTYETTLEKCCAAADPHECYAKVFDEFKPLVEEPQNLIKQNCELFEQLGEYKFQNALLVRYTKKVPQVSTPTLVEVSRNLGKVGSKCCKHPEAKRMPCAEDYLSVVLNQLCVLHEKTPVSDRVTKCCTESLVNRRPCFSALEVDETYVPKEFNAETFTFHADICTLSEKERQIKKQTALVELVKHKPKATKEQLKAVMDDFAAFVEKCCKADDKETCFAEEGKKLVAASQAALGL

[2] = Octanol-water partition coefficient, log P of the compound at 0.5 to 1.5 mg/ml by HPLC method; type: physicochemical
Method in brief: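 Samples of 0.5–1.5 mg/mL in MeCN/PBS were run in triplicate on reverse-phase C18 HPLC. The gradient was PBS/MeCN at 1.0 mL/min, with PBS at pH 4.0, 7.4 and 10.0. Retention times were calibrated against seven standards of known chromatographic hydrophobicity index (CHI) to give non-ionized CHI, from which log P was derived.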

Brain = assay: Drug level in brain of human U87MG-Luc2 cells xenografted CD1 mouse at 0.8 to 1.1 MBq, iv after 30 mins by gamma counting method; type: ADME, organism-based; conditions: in vivo, 0.5 h
Method in brief: (§1)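 Female 7–11 week CD1 nude mice carrying subcutaneous U87MG-Luc2 flank xenografts (5×10^6 cells; used 21–30 days post-implant) got a tail-vein bolus of 0.8–1.1 MBq [123I]-tracer in 10% EtOH/0.9% saline. They were killed by CO2 at 30 min (n=3). Tissues were fixed in formaldehyde, weighed and gamma counted. Background was subtracted and %ID/g was derived from a dose-stock control.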

Liver = assay: Drug level in liver of human U87MG-Luc2 cells xenografted CD1 mouse at 0.8 to 1.1 MBq, iv after 30 mins by gamma counting method; type: ADME, organism-based; conditions: in vivo, 0.5 h; method in brief: as §1
[3] = Drug level in small bowel matter of human U87MG-Luc2 cells xenografted CD1 mouse at 0.8 to 1.1 MBq, iv after 30 mins by gamma counting method; type: ADME, organism-based; conditions: in vivo, 0.5 h; method in brief: as §1
[4] = Drug level in solid feces of human U87MG-Luc2 cells xenografted CD1 mouse at 0.8 to 1.1 MBq, iv after 30 mins by gamma counting method; type: ADME, organism-based; conditions: in vivo, 0.5 h, TDE = time-dependent effect; method in brief: as §1
[5] = Metabolic stability in black-6 mouse plasma assessed as residual compound level at 250 uM incubated for 20 hrs by LC-MS method; type: ADME, cell-free; conditions: read-out: Stability
Method in brief: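 Plasma was taken from EDTA-treated female black-6 mouse blood. Compound (10 μL of 250 μM stock into 50 μL plasma; DMSO <1%) was held at room temperature for 0 or 20 h. It was MeOH-precipitated and measured by LC-MS (SIM) against an internal standard, as % parent relative to a no-plasma control. Three experiments, ± SD.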

[6] = Intrinisc clerarance in human liver microsomes assessed as residual compound level at 60 uM preincubated for 10 mins followed by NADPH addition in KH2PO4 at pH 7.4 by LC-MS method; type: ADME; conditions: read-out: CLH

Chain of Poly [ADP-ribose] polymerase 1 (P09874 whole entry): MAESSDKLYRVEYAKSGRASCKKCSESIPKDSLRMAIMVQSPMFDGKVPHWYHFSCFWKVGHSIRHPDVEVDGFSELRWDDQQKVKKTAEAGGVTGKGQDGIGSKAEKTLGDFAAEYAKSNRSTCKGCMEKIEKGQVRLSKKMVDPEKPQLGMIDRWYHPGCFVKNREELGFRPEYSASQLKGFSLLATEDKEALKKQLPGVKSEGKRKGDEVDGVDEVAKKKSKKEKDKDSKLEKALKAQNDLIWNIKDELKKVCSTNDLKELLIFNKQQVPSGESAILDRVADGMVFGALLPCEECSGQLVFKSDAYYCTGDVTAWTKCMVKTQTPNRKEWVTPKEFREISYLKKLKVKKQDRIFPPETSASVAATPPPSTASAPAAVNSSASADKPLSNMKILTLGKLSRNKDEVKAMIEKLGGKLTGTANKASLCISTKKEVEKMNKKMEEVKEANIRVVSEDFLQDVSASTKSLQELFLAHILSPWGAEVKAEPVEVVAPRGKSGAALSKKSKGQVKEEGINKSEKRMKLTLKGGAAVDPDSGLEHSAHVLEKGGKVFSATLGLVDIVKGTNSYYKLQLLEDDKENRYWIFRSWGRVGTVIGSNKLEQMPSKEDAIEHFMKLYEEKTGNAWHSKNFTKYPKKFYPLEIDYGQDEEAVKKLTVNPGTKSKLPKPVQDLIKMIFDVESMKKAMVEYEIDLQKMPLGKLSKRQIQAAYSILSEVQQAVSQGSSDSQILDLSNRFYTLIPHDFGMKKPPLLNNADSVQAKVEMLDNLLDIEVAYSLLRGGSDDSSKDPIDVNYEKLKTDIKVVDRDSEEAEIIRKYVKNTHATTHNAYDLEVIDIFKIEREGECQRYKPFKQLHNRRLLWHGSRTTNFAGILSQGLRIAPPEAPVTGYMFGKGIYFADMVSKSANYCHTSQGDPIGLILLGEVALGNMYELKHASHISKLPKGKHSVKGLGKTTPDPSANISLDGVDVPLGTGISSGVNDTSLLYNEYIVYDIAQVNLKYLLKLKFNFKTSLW

COc1ccc(C(=O)N2CCN(C(=O)c3cc(Cc4n[nH]c(=O)c5ccccc45)ccc3F)CC2)cc1I
IC50 [1]: 17.6 nM
fraction unbound (albumin): 0.035
logP [2]: 2.95

O=C(COc1ccc(I)cc1)N1CCN(C(=O)c2cc(Cc3n[nH]c(=O)c4ccccc34)ccc2F)CC1
IC50 [1]: 3 nM
fraction unbound (albumin): 0.019
logP [2]: 3.25

O=C(c1ccc([123I])cc1)N1CCN(C(=O)c2cc(Cc3n[nH]c(=O)c4ccccc34)ccc2F)CC1
Drug uptake (Brain): Not Active
Drug uptake (Liver): Active
Drug uptake [3]: Active
Drug uptake [4]: tde

O=C(Cc1cccc(I)c1)N1CCN(C(=O)c2cc(Cc3n[nH]c(=O)c4ccccc34)ccc2F)CC1
IC50 [1]: 5.8 nM
fraction unbound (albumin): 0.025
logP [2]: 3.13

Cc1ccc(C(=O)N2CCN(C(=O)c3cc(Cc4n[nH]c(=O)c5ccccc45)ccc3F)CC2)cc1I
IC50 [1]: 16.9 nM
fraction unbound (albumin): 0.024
logP [2]: 3.23

O=C(c1ccc(I)cc1)N1CCN(C(=O)c2cc(Cc3n[nH]c(=O)c4ccccc34)ccc2F)CC1
fraction unbound (albumin): 0.038
remaining at 20 h, 250 µM [5]: 98%
logP [2]: 3
microsomal CLint at 60 µM [6]: 85 µL/min/mg

O=C(c1cccc(I)c1)N1CCN(C(=O)c2cc(Cc3n[nH]c(=O)c4ccccc34)ccc2F)CC1
fraction unbound (albumin): 0.039
logP [2]: 2.97

O=C(c1cc(Cc2n[nH]c(=O)c3ccccc23)ccc1F)N1CCN(S(=O)(=O)c2ccc(I)cc2)CC1
IC50 [1]: 22.6 nM
fraction unbound (albumin): 0.016
logP [2]: > 3.25

O=C1CN=C(c2ccccn2)c2cc(Br)ccc2N1 [BROMAZEPAM]
fraction unbound (albumin): 0.4

CCCC1O[C@@H]2C[C@H]3[C@@H]4CCC5=CC(=O)C=C[C@]5(C)[C@H]4[C@@H](O)C[C@]3(C)[C@]2(C(=O)CO)O1 (some centres not stated) [BUDESONIDE]
fraction unbound (albumin): 0.12

NC(=O)N1c2ccccc2C=Cc2ccccc21 [CARBAMAZEPINE]
fraction unbound (albumin): 0.25

COC(=O)C1=C(C)NC(C)=C(C(=O)OCCN(C)Cc2ccccc2)C1c1cccc([N+](=O)[O-])c1 (configuration not stated) [NICARDIPINE]
fraction unbound (albumin): 0.05

CNC(=C[N+](=O)[O-])NCCSCc1csc(CN(C)C)n1 [NIZATIDINE]
fraction unbound (albumin): 0.65

O=C(c1cc(Cc2n[nH]c(=O)c3ccccc23)ccc1F)N1CCN(C(=O)C2CC2)CC1 [OLAPARIB]
logP [2]: 1.95
microsomal CLint at 60 µM [6]: 29 µL/min/mg
